# Experimental data from different studies.
# Lines come from different studies, so protocols differ.
# Target: Casein kinase I isoform gamma-2 (CSNK1G2, Homo sapiens, UniProt P78368)
SMILES,observed,action,technique,concentration,quantity,result
CS(=O)(=O)Nc1cccc(-c2csc(NC(=O)CSc3nc4nccnc4c(=O)n3CCc3ccccc3)n2)c1,enzyme activity,inhibitor,,10 µM,inhibition,8%
COc1ccc2cc(OCC3(C(=O)O)CN(C(=O)c4ccc(F)cc4)C3)ccc2c1,cell-free assay,,competition with immobilised ligand,1 µM,remaining binding,100%
CC(C)(C)c1nc2c(s1)c1nc(N)ncc1c1ccc(NS(=O)(=O)c3c(F)cccc3F)c(F)c12,enzyme activity,inhibitor,radiometric,1 µM,remaining activity,104%
CCCS(=O)(=O)Nc1ccc(F)c(C(=O)c2c[nH]c3ncc(-c4ccc(Cl)cc4)cc23)c1F,enzyme activity,inhibitor,,1 µM,inhibition,< 10%
COc1cc(Nc2cnc(C#N)c(O[C@H](C)CN(C)C)n2)ncc1-c1cnn(C)c1,enzyme activity,inhibitor,radiometric,1 µM,remaining activity,101%
Cc1sc(C(=O)NC2COC2)cc1-n1cc(NC(=O)Nc2c(F)cccc2Cl)cn1,enzyme activity,inhibitor,,10 µM,remaining activity,104%
COc1cc2ncnc(Nc3ccc(F)c(Cl)c3)c2cc1OCCCN1CCOCC1,cell-free assay,,,0.5 µM,remaining signal,98.1%
NS(=O)(=O)c1cc(NC(=O)C2(c3ccccc3Cl)CC2)ccc1Oc1cccc(Cl)c1,cell-free assay,,competition with immobilised ligand,1 µM,remaining binding,82%
Cc1ccc(C(=O)Nc2ccc(CN3CCN(C)CC3)c(C(F)(F)F)c2)cc1C#Cc1cnc2cccnn12,enzyme activity,inhibitor,,23.5 nM,remaining activity,96%
Cc1ccc(Nc2nccc(N(C)c3ccc4c(C)n(C)nc4c3)n2)cc1S(N)(=O)=O,cell-free assay,inhibitor,,0.5 µM,remaining signal,96.9%
CN1CCN(c2cnc3c(C4CCN(C(=O)c5ccc(OC(F)(F)F)cc5N)CC4)ncnc3c2)CC1,cell-free assay,,competition with immobilised ligand,1 µM,remaining binding,100%
CNC(=O)c1cc(Oc2ccc(NC(=O)Nc3ccc(Cl)c(C(F)(F)F)c3)cc2)ccn1,enzyme activity,inhibitor,,10 µM,inhibition,-4%
O=C1NC(=O)c2cc(Nc3ccc(F)cc3)c(Nc3ccc(F)cc3)cc21,cell-free assay,,,0.5 µM,remaining signal,97.5%
CN1CC(Oc2cnc(C#N)cc2-c2ccn3nc(NC(=O)C4CC4)cc3c2)C1,enzyme activity,inhibitor,,1 µM,inhibition,-2%
Nc1cnc(N2CCc3cc(S(=O)(=O)Nc4c(F)cc(Cl)cc4F)cc(N4CCCC4=O)c32)nc1,cell-free assay,,competition with immobilised ligand,1 µM,remaining binding,88%
Nc1ncnc2occ(-c3ccc(NC(=O)Nc4cc(C(F)(F)F)ccc4F)cc3)c12,cell-free assay,inhibitor,,20 µM,remaining signal,6.8%
COc1ccc2c(O[C@@H]3C[C@H]4C(=O)N[C@]5(C(=O)O)CC5/C=C\CCCCC[C@H](NC(=O)OC5CCCC5)C(=O)N4C3)cc(-c3csc(NC(=O)C(C)C)n3)nc2c1C (stereo partly shown),cell-free assay,,competition with immobilised ligand,1 µM,remaining binding,90%
CC(C)(O)[C@H]1CC[C@H](Nc2ccc3ncc(-c4cccc(C(F)(F)F)c4)n3n2)CC1,enzyme activity,inhibitor,,1 µM,remaining activity,96.1%
CCc1ccccc1C(=O)Nc1n[nH]c2c(C)c(F)c(C3C(C#N)=C(C)N(C)C(C)=C3C#N)cc12,cell-free assay,,competition with immobilised ligand,1 µM,remaining binding,97%
COc1cc2ncnc(Nc3ccc(Oc4ccccc4)cc3C)c2cc1OC,enzyme activity,inhibitor,,1 µM,inhibition,5%
C#Cc1cccc(Nc2ncnc3cc(OCCOC)c(OCCOC)cc23)c1,cell-free assay,,,0.5 µM,remaining signal,98.3%
O=C(NCCCC1CCCCC1)c1ccc(CNC(=O)c2cnn(-c3ccccc3)c2C(F)(F)F)cc1,cell-free assay,,competition with immobilised ligand,0.1 µM,remaining binding,96%
